Sampled rows, rich in hits. Any-hit rate of the full collection: about 1.3%.
GRK2 inh = inhibitors of human GRK2 displacing RNA aptamer; P25098; bead flow cytometry, FAM-aptamer displacement from GRK2; inhibition of aptamer binding, % at 10 µM; actives 0.59% (n = 330,000); AID 488847;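 active = inhibition of aptamer binding above 40%, roughly 3 SD of noise, on plates passing a quality check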;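 note: median bead fluorescence of bound FAM aptamer so fluorescent compounds give negative values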
VLA-4 inh = inhibition in a human VLA-4 binding assay; AID 2557; actives 0.2% (n = 330,000); P13612; VLA-4 expressing cells, ligand binding flow cytometry; inhibition, % (about 7 µM as worked out from the volumes in the protocol); in the data active = inhibition above about 50%
JMJD2C inh = inhibitors of human GASC-1 (JMJD2C) demethylase. Q9H3R0. GST-JMJD2C(1-420) H3K9me3 demethylation, DELFIA europium. inhibition, % at 2.35 µM. actives 0.069% (n = 330,000);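 active = more than half of a compound's replicate wells show inhibition beyond 50%, single wells judged on their own value; inconclusive = some, but no more than half, of replicates pass 50% inhibition; inactive = no replicate passes 50% inhibition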;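 note: signal counts dimethyl H3K9 product captured on neutravidin plate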
Hep lipid drop = modulators of hepatic lipid droplet formation. actives 0.4% (n = 240,000). inhibition, % at 6.5 µM. AML12 mouse hepatocytes, oleate lipid droplets, BODIPY imaging;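 active = lipid droplet intensity inhibited by at least 50%, with more than 500 cells counted; inconclusive = wells with under 300 cells, treated as cytotoxic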
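Test system: AML12 mouse liver cells; schedule: overnight exposure; technique: high-content imaging of BODIPY-stained droplets and DAPI nuclei; read-out: % inhibition of corrected integrated BODIPY droplet signal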
procasp3 activ = activates human procaspase-3; P42574; AID 463141; recombinant procaspase-3 D3A, Ac-DEVD-pNA absorbance 405 nm; actives 0.11% (n = 330,000); activation, % at 8.5 µM;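 active = activation above the mean of all tested compounds plus 3 SD, cut at about 21% in these data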
Target sequence (P42574 whole entry D9A/D28A/D175A): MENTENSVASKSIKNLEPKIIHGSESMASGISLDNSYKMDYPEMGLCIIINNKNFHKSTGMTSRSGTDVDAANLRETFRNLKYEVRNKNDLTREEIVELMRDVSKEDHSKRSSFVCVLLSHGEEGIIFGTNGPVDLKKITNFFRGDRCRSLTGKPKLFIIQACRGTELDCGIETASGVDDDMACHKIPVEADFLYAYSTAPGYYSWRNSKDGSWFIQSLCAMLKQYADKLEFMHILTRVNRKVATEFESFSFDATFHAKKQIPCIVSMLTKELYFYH
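assay system = Procaspase-3 D3A mutant | signal = absorbance at 405 nm, 0 and 120 min | times = 1 h preincubation plus 2 h reaction at 25 °C | repeats = single replicate | read-out = % activation between DMSO and enzyme-spiked controls | medium = Zinc-free HEPES saline buffer with Triton X-100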
procasp7 counter = counter-screen: procaspase-7 (human) activation; P55210; recombinant procaspase-7, Ac-DEVD-pNA absorbance 405 nm; D23A/D198A/D206A triple mutant, cannot self-cleave; scale: DMSO 0, 5 µM enzyme 100; activation, % at 8.5 µM; actives 0.093% (n = 330,000); AID 463210;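 active = percent activation above the screen-wide mean plus 3 SD, cut at about 25% in these data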
Target sequence (P55210 whole entry D23A/D198A/D206A): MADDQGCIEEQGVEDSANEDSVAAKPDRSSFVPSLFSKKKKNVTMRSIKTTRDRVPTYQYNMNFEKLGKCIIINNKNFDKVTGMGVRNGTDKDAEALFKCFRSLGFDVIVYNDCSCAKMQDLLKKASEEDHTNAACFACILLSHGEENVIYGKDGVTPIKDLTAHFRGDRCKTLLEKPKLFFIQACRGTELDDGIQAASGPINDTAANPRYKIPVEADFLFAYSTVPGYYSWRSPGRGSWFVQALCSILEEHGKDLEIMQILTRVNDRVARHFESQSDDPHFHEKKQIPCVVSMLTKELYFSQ
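Material: Procaspase-7 triple mutant (PC-7 D3A) | Quantity: 2 µM procaspase-7 mutant as dispensed | Reagent: DEVD-pNA substrate | Times: 1 h preincubation, 2 h reaction | Technique: 405 nm absorbance of p-nitroaniline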
VLA-4 allo CP = human VLA-4 allosteric modulation in cherry picked compounds; shares compounds with VLA-4 inh; U937 cells, HUTS-21 LIBS mAb binding, flow cytometry; LDV ligand present at threefold Kd; inhibition, % at 6.7 µM; actives 2% (n = 1,300); AID 2813; in the data active = inhibition above about 40%
Large screens that a line does not name were inactive (follow-up assays come after a bar, where shown).

CC(NC(=O)c1ccccc1F)c1nnc(SCC(=O)Nc2nccs2)n1C (stereo unspecified)	none | VLA-4 allo CP inactive
CCOc1cccc(CNCCCSc2ncccn2)c1	none
NC(=O)c1ccccc1NS(=O)(=O)c1ccc(F)cc1	none | VLA-4 allo CP inactive
OCCc1ccc(O)cc1	none (no result: JMJD2C inh, Hep lipid drop)
CCOC(=O)COc1ccccc1/C=C\[N+](=O)[O-]	VLA-4 inh 50 | VLA-4 allo CP 43
CCOC(=O)C1=C(C)C2C3C(=O)N(c4ccc(C)cc4C)C(=O)C3C1(C)C1C(=O)N(c3ccc(C)cc3C)C(=O)C21 (stereo unspecified)	none | VLA-4 allo CP inactive
CCn1c(SCC(=O)Nc2ccc(OC)cc2)nc2nc3c(cc2c1=O)COC(C)(C)C3	none (no result: JMJD2C inh)
CCOC(=O)C1=CNS(=O)(=O)NC1c1ccc(C[C@H](NC(=O)CNC(=O)CCc2ccccc2)C(N)=O)cc1 (stereo partly specified)	none (no result: VLA-4 inh, JMJD2C inh, Hep lipid drop)
COc1ccc(-c2nnc3ccc(SCC(=O)NCc4ccco4)nn23)cc1OC	none | VLA-4 allo CP inactive
COc1cc(CC(=O)OCC(=O)c2ccc3c(c2)OCCO3)cc(OC)c1OC	VLA-4 inh 91.0 | VLA-4 allo CP inactive
CC(C(=O)N(C)C1CCCCC1)N1CCC(C(N)=O)CC1 (stereo unspecified)	none
Cc1ccc(-c2csc3ncnc(N4CCN(S(=O)(=O)c5cccs5)CC4)c23)cc1	none (no result: Hep lipid drop)
Cc1cccc(-n2c(Cc3cc(=O)[nH]c(=O)[nH]3)nnc2SCC(=O)N2CCCCC2)c1	VLA-4 inh 53.5 (no result: Hep lipid drop) | VLA-4 allo CP inactive
CNc1nc(OCCNC(=O)Nc2ccccc2)nc(N2CCOCC2)n1	VLA-4 inh 59 (no result: Hep lipid drop) | VLA-4 allo CP inactive
Cc1ccc2oc(C(=O)N3CCC(O)(c4cccc(C(F)(F)F)c4)CC3)c(C)c2c1	none
Cc1c(C)c2c(OCC(=O)N[C@@H](Cc3ccccc3)C(=O)O)cc3c(c2oc1=O)CCC(C)(C)O3	VLA-4 inh 64 | VLA-4 allo CP inactive
O=C(Cc1ccccc1)NCC(=O)N1CCCC1	none
COc1ccccc1NC(=O)Nc1cnccn1	VLA-4 inh 54 | VLA-4 allo CP inactive
COc1ccccc1CC(=O)OC(C)C(=O)Nc1ccc(S(=O)(=O)N2CCCCC2)cc1 (stereo unspecified)	VLA-4 inh 54 (no result: Hep lipid drop) | VLA-4 allo CP inactive
O=C(NCC1OCCc2ccccc21)c1ccc(NC(=O)c2ccc(Cl)cc2Cl)cc1 (stereo unspecified)	none
O=C(Cc1ccccc1)Nn1c(-c2ccccc2F)nc2ccccc2c1=O	none
Clc1ccc2c(N/N=C/c3cccnc3)ccnc2c1	none
Cc1cc(/C=C(/C#N)C(=O)Nc2ccccc2)c(C)n1-c1cccnc1	VLA-4 inh 94 (no result: Hep lipid drop) | VLA-4 allo CP inactive
OC(CNCc1ccco1)Cn1c2ccc(Br)cc2c2cc(Br)ccc21 (stereo unspecified)	VLA-4 inh 67 | VLA-4 allo CP inactive
COc1ccc(-c2nnc(SCc3ccccc3F)o2)cc1OC	VLA-4 inh 95 (no result: Hep lipid drop) | VLA-4 allo CP inactive
COc1ccc(NC(=O)Nc2ccc(F)cc2)cn1	none | VLA-4 allo CP inactive
CCCC(C(=O)Nc1ccc(S(=O)(=O)N2CCCC2)cc1)c1ccccc1 (stereo unspecified)	none (no result: Hep lipid drop)
O=c1[nH]c(Cc2ccc(Cl)cc2)nc2ccccc12	none
Cc1ccccc1-n1c(SCC(=O)N2CCC(C(=O)O)CC2)nnc1-c1ccncc1	none
O=C(O)CCC(=O)Nc1ccc(S(=O)(=O)Nc2nccs2)cc1	VLA-4 inh 56 | VLA-4 allo CP inactive
COc1ccc(-c2nnc3ccc(SCC(=O)N4CCCCC4)nn23)cc1OC	none | VLA-4 allo CP inactive
S=C(NCCC(c1ccccc1)c1ccccc1)Nc1cccc(Cl)c1	VLA-4 inh 93.4 (no result: Hep lipid drop) | VLA-4 allo CP inactive
COc1cc(/C=C/C(=O)OCC(=O)NC(=O)NC2CCCCC2)ccc1OC(F)F	none
CCc1ccc(N/C(N)=N/c2nc(CSc3ncccn3)cc(=O)[nH]2)cc1	none
O=C(COc1cccnc1[N+](=O)[O-])Nc1cc(S(=O)(=O)N2CCCCC2)ccc1Cl	none
CN(CC(=O)Nc1cccc(F)c1)C(=O)c1cccc(-n2cccc2)c1	none (no result: Hep lipid drop)
CC(=O)Nc1ccc(NC(=O)C(C)OC(=O)[C@@H]2CCCN2C(=O)c2cccs2)cc1 (stereo partly specified)	none (no result: Hep lipid drop)
O=c1c2[nH]c3ccc(F)cc3c2ncn1C1CCCCC1	VLA-4 inh 96.0 (no result: Hep lipid drop) | VLA-4 allo CP inactive
CN(CC(=O)Nc1cccc(F)c1)C(=O)C1CCN(S(=O)(=O)c2ccc3c(c2)OCCO3)CC1	JMJD2C inh inconclusive (no result: Hep lipid drop)
O=C(COc1ccc(N2C(=O)c3ccccc3C2=O)cc1)c1ccccc1	none
Cc1ccc(C(O)Cn2nc(C)cc2C)cc1 (stereo unspecified)	none (no result: Hep lipid drop)
Cc1ccc(C(=O)C(OC(=O)c2cnccn2)c2ccccc2)cc1 (stereo unspecified)	none | VLA-4 allo CP inactive
COC(=O)c1c(-n2c(C)cc(C=O)c2C)sc2c1CCCC2	none
Cc1cc(C)n(/C(=C\N(C)C)C(=O)c2cccc([N+](=O)[O-])c2)n1	none | VLA-4 allo CP inactive
COc1ccc(CC(=O)NC(c2ccccc2)c2ccc(C)cc2)c(OC)c1 (stereo unspecified)	none
Cc1cn(-c2cc(C(=O)Nc3ccc(C)c(NC(=O)N4CCNC4=O)c3)cc(C(F)(F)F)c2)cn1	VLA-4 inh 59 (no result: JMJD2C inh) | VLA-4 allo CP inactive
CCOc1ccc(N2C(=O)CC(N3CCOCC3)C2=O)cc1 (stereo unspecified)	none (no result: Hep lipid drop)
O=c1c2[nH]c3ccc(F)cc3c2ncn1Cc1ccncc1	none (no result: Hep lipid drop) | VLA-4 allo CP inactive
CC[C@@H]1C=C(C(=O)O)[C@H](c2ccc(F)cc2)N1S(=O)(=O)c1ccc(C)cc1	none (no result: Hep lipid drop)
C=CCN(Cc1cc(OC)ccc1OC)C(=O)c1cc2ccc(OC)cc2[nH]1	none (no result: procasp3 activ, procasp7 counter)
O=C(CNC(=O)c1ccc(OC(F)F)cc1)Nc1cccc(S(=O)(=O)N2CCCC2)c1	none (no result: Hep lipid drop)
Cc1ccc(-n2nnnc2SCC(=O)c2c(N)n(C3CC3)c(=O)[nH]c2=O)c(C)c1	none (no result: Hep lipid drop)
O=C(Nc1ccc(F)cc1F)N1CCN(CCc2ccccc2)CC1	none
CCn1c(CNC(=O)C(C)(C)C)nc2ccccc21	none (no result: Hep lipid drop)
COc1ccccc1/C=C/C(=O)NC(=S)NC(C)C	none
CCOc1ccc(N2CC(C(=O)NC3CCCCCC3)CC2=O)cc1 (stereo unspecified)	none
CC[C@@H]1C=C(C(=O)O)[C@H](c2cccc(C)c2)N1S(=O)(=O)c1ccc(C)cc1	none (no result: JMJD2C inh, Hep lipid drop) | VLA-4 allo CP inactive

Screens: PubChem BioAssay, several laboratories
